Experimental data as given in ChEMBL document CHEMBL1124368 (J Med Chem, 1989).

Columns and labels:
Dihydrofolate reductase = molecular target: T1, Dihydrofolate reductase (Rattus norvegicus, UniProt Q920D2); assay: In vitro inhibitory concentration against rat liver dihydrofolate reductase(DHFR); settings: read-out: I50
T1 sequence (Q920D2 whole entry): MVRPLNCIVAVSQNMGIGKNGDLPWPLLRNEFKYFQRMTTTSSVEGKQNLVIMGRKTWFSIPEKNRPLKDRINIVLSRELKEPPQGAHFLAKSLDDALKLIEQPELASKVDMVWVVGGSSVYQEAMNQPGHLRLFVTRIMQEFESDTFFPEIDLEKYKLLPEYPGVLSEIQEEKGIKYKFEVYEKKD
Method in brief: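 Partially purified rat liver DHFR, prepared by the Bertino and Fischer method, assayed spectrophotometrically at 340 nm. I50 is the final inhibitor concentration that cuts the reaction rate to 50% of the uninhibited rate. […] Inhibitors were dissolved in 0.1 M HCl or 95% ethanol.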

Mus musculus [1] = assay: Ratio of tumor volume of test(T) animals compared to control(C) animals x 100 T/C(%)] at a dose of 3.125 mg/kg/day; format: functional
Method in brief: (§1)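 M5076 reticulum cell sarcoma: 10⁶ cells implanted im into the left leg of female BDF₁ mice (groups of five) on day 0. Treatment was ip, daily on days 1–17, in 10–20% DMSO in arachis oil. T/C% is treated tumor volume over control tumor volume × 100.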

Mus musculus [2] = assay: Ratio of tumor volume of test(T) animals compared to control(C) animals x 100 T/C(%)] at a dose of 6.25 mg/kg/day; format: functional; method in brief: as §1
Mus musculus [3] = assay: Tumor volume in 24 days after tumor implantation at a dose of 3.125 mg/kg/day; format: functional
Method in brief: (§2)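 10⁶ M5076 reticulum cell sarcoma cells were injected im into the left leg of female BDF₁ mice, five per group, on day 0. Compound in 10–20% DMSO/arachis oil was dosed ip daily on days 1–17. Tumor volumes (mm³) were recorded on days 12, 16, 20 and 24 after implantation, with NM marking a tumor that could not be measured.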

Mus musculus [4] = assay: Tumor volume in 24 days after tumor implantation at a dose of 6.25 mg/kg/day; format: functional; method in brief: as §2
Mus musculus [5] = assay: (§3) Mean of weight gain from day 0 to day 24 at a dose of 3.125 mg/kg/day of compound; format: functional; parameters: unit not given here
Method in brief: (§4)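 M5076 reticulum cell sarcoma: 10⁶ cells implanted im into the left leg of female BDF₁ mice (groups of five) on day 0. Drug in 10–20% DMSO in arachis oil was given ip daily on days 1–17. Weight change is the mean weight gain from day 0 to day 24.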

Mus musculus [6] = assay: Mean of weight gain from day 0 to day 24 at a dose of 6.25 mg/kg/day; format: functional; parameters: unit not given here; method in brief: as §4
Mus musculus [7] = assay: Ratio of tumor volume of test(T) animals compared to control(C) animals x 100 T/C(%)] at a dose of 12.50 mg/kg/day; format: functional; method in brief: as §1
Mus musculus [8] = assay: Ratio of tumor volume of test(T) animals compared to control(C) animals x 100 T/C(%)] at a dose of 25 mg/kg/day; format: functional; method in brief: as §1
Mus musculus [9] = assay: Tumor volume in 20 days after tumor implantation at a dose of 3.125 mg/kg/day; format: functional; method in brief: as §2
Mus musculus [10] = assay: Tumor volume in 20 days after tumor implantation at a dose of 6.25 mg/kg/day of compound; format: functional; method in brief: as §2
Mus musculus [11] = assay: Tumor volume in 24 days after tumor implantation at a dose of 12.5 mg/kg/day; format: functional; method in brief: as §2
Mus musculus [12] = assay: Mean of weight gain from day 0 to day 24 at a dose of 12.5 mg/kg/day of compound; format: functional; parameters: unit not given here; method in brief: as §4
Mus musculus [13] = assay: Mean of weight gain from day 0 to day 24 at a dose of 25 mg/kg/day of compound; format: functional; parameters: unit not given here; method in brief: as §4
Mus musculus [14] = assay: Tumor volume in 16 days after tumor implantation at a dose of 3.125 mg/kg/day of compound; format: functional; method in brief: as §2
Mus musculus [15] = assay: as §3; format: functional; method in brief: as §4

Compound	IC50 (Dihydrofolate reductase) [µM]	Antitumor activity (Mus musculus [1]) [%]	Antitumor activity (Mus musculus [2]) [%]	Tumor volume (Mus musculus [3]) [mm**3]	Tumor volume (Mus musculus [4]) [mm**3]	Weight change (Mus musculus [5])	Weight change (Mus musculus [6])	Antitumor activity (Mus musculus [7]) [%]	Tumor volume (Mus musculus [9]) [mm**3]	Tumor volume (Mus musculus [11]) [mm**3]	Weight change (Mus musculus [12])	also measured
CCc1nc(N)nc(N)c1-c1ccc([N+](=O)[O-])c(NCc2ccccc2)c1	9.2											
CCc1nc(N)nc(N)c1-c1ccc(NCc2ccc(OC)c(OC)c2)c([N+](=O)[O-])c1		10	9	371	324	1	0.9					
CCc1nc(N)nc(N)c1-c1ccc(NCc2ccccc2)c([N+](=O)[O-])c1		53	34	1454	932	2.2	2.1	21	443	586	1.6	Antitumor activity (Mus musculus [8]): <8%; Tumor volume (Mus musculus [10]): 301 mm**3; Weight change (Mus musculus [13]): 1.7
CCc1nc(N)nc(N)c1-c1ccc(N2CCCCC2)c(N)c1	> 25											
CCc1nc(N)nc(N)c1-c1ccc(N2CCN(C)CC2)c(N)c1	> 25											
CCc1nc(N)nc(N)c1-c1ccc(N2CCOCC2)c([N+](=O)[O-])c1	8											
CCc1nc(N)nc(N)c1-c1ccc(NCc2ccc(Cl)cc2)c([N+](=O)[O-])c1		29	20	873	597	3.2	3.3	13	552	380	2.9	
CCc1nc(N)nc(N)c1-c1ccc(NCc2ccc(C(F)(F)F)cc2)c([N+](=O)[O-])c1		40	20	948	454	3.4	2.3	12	627	265	2	Antitumor activity (Mus musculus [8]): <8%; Tumor volume (Mus musculus [14]): 291 mm**3; Weight change (Mus musculus [13]): 6.2
CCc1nc(N)nc(N)c1-c1ccc(N2CCCC2)c(N)c1	> 25											
CCc1nc(N)nc(N)c1-c1ccc(NCc2ccc(F)cc2)c([N+](=O)[O-])c1		68	20	1555	448		2.5	17	539	386	2	Weight change (Mus musculus [15]): 3.8; Antitumor activity (Mus musculus [8]): <8%; Tumor volume (Mus musculus [14]): 337 mm**3; Weight change (Mus musculus [13]): 4.3
CCc1nc(N)nc(N)c1-c1ccc(N(C)C)cc1	6.2											
CCc1nc(N)nc(N)c1-c1ccc(N2CCOCC2)c(N)c1	> 25											
CCc1nc(N)nc(N)c1-c1ccc([N+](=O)[O-])c(N(C)Cc2ccccc2)c1	0.44											
